From article PMC4894453 (Scientific Reports, 2014)
≈ marks a conversion by molar mass, not a printed value.

How the values were obtained:
[1] = system: Enterococcus faecalis ATCC 33186; assay: MIC, microbroth dilution, Enterococcus faecalis; type: cell-based; conditions: Enterococcus faecalis, ATCC33186, read-out: MIC against Gram-positive bacteria, EF, Enterococcus faecalis ATCC 33186; Mueller-Hinton broth, 18–20 h
[2] = system: Streptococcus pyogenes ATCC 700294; assay: MIC, microbroth dilution, Streptococcus pyogenes; type: cell-based; conditions: Streptococcus pyogenes, ATCC700294, read-out: MIC against Gram-positive bacteria, SP
[3] = system: Streptococcus pneumoniae R6; assay: MIC, microbroth dilution, Streptococcus pneumoniae; type: cell-based; conditions: Streptococcus pneumoniae, R6, read-out: MIC against Gram-positive bacteria, SPn
Procedure, shortened: (§1)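 CLSI microbroth dilution in Mueller-Hinton broth. Test compound at final 200–0.1 μg/ml, diluted from 10 mg/ml DMSO stocks. Plates incubated 18–20 h. MIC is the lowest concentration preventing visible growth.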

[4] = system: Bacillus anthracis sterne; assay: microbe, parasite or virus in culture; type: cell-based; conditions: Bacillus anthracis, read-out: MIC against Gram-positive bacteria, BA
[5] = system: Bacillus subtilis ATCC 23857; assay: MIC, microbroth dilution, Bacillus subtilis; type: cell-based; conditions: Bacillus subtilis, ATCC23857, read-out: MIC against Gram-positive bacteria, BS
Procedure, shortened: as §1

[6] = system: Clostridium difficile BAA 1803; assay: MIC, microbroth dilution, anaerobic, Clostridium difficile; type: cell-based; conditions: Clostridioides difficile, BAA1803, 24 h, read-out: MIC against Gram-positive bacteria, CD, Clostridium difficile BAA 1803; Brain-heart infusion broth, 24 h, anaerobic
[7] = system: methicillin-resistant Staphylococcus aureus N315; assay: MIC, microbroth dilution, MRSA; type: cell-based; conditions: Staphylococcus aureus, MRSA, read-out: MIC against Gram-positive bacteria, MRSA
Procedure, shortened: as §1

[8] = system: Vero cells (kidney epithelial cells; ATCC CCL-81); assay: Cytotoxicity, CellTiter-Glo viability; type: cell-based; conditions: for Selectivity index: Cytotox IC50/MIC against methicillin-susceptible S. aureus Newman
Procedure, shortened: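 Vero kidney epithelial cells exposed 72 h to test compound (final 200–0.1 μg/ml in DMEM; diluted from 10 mg/ml DMSO stocks). Viability read by CellTiter-Glo luminescence. IC50 is the concentration giving 50% viability loss, from curve fitting. Selectivity index is the cytotoxic IC50 divided by the MIC against S. aureus Newman.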

S. aureus Newman = assay: Membrane potential by flow cytometry with DiOC2; type: cell-based, Staphylococcus aureus; conditions: 10 μM, 30 min, DiOC2(3)
Procedure, shortened: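 Exponential-phase S. aureus Newman (OD600 ≈ 0.3, Mueller-Hinton II broth) treated with test compound at 100, 10 or 1 μM for 30 min at 37°C. Cells stained 5 min with 30 μM DiOC2(3) and run on flow cytometry (10,000 events, 488 nm excitation, green and red emission). Red/green fluorescence ratio histograms compared. CCCP was the positive control; at least two independent samples.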

[9] = system: methicillin-susceptible Staphylococcus aureus Newman; assay: MIC, microbroth dilution, MSSA; type: cell-based; conditions: S. aureus Newman; 18–20 h
Procedure, shortened: as §1

[10] = system: panel of clinical relevant Gram-positive pathogens; assay: MIC, statements over the Gram-positive panel; type: cell-based

CCCCCCC/C=C/C(=O)N1C(=O)/C(=C(/C)O)C(=O)C1CCCCN (centres unmarked) [Compound 17, (Z)-5-(4-aminobutyl)-1-((E)-dec-2-enoyl)-3-(1-hydroxyethylidene)pyrrolidine-2,4-dione]
MIC [1]: 50 µg/mL (≈ 137 µM) | MIC [2]: > 200 µg/mL | MIC [3]: > 200 µg/mL | MIC [4]: > 200 µg/mL | MIC [5]: > 200 µg/mL | MIC [6]: > 64 µg/mL | MIC [7]: 200 µg/mL (≈ 549 µM) | Selectivity index [8]: 1 | dissipation of the membrane potential (S. aureus Newman): reduced their ability to dissipate the membrane potential

CCCCCCC/C=C/C(=O)N1C(=O)/C(=C(\O)c2ccccc2)C(=O)C1CC(C)C (centres unmarked) [Compound 7, (Z)-1-((E)-dec-2-enoyl)-3-(hydroxy(phenyl)methylene)-5-isobutylpyrrolidine-2,4-dione]
MIC [1]: 0.39 µg/mL (≈ 0.948 µM) | MIC [2]: 12.5 µg/mL (≈ 30.4 µM) | MIC [3]: 12.5 µg/mL (≈ 30.4 µM) | MIC [4]: > 200 µg/mL | MIC [5]: 0.78 µg/mL (≈ 1.9 µM) | MIC [6]: 0.75 µg/mL (≈ 1.82 µM) | MIC against Gram-positive bacteria, MSSA [9]: <0.1 µg/mL | MIC [7]: < 0.1 µg/mL | Selectivity index [8]: >125 | MIC ([10]; read-out: MIC over the Gram-positive panel): < 1 µg/mL

C/C(O)=C1\C(=O)C(CC(C)C)N(C(=O)C=Cc2ccccc2)C1=O (centres unmarked) [Compound 4, (Z)-1-cinnamoyl-3-(1-hydroxyethylidene)-5-isobutylpyrrolidine-2,4-dione]
MIC [1]: 12.5 µg/mL (≈ 38.2 µM) | MIC [2]: 25 µg/mL (≈ 76.4 µM) | MIC [3]: 3.13 µg/mL (≈ 9.56 µM) | MIC [4]: > 200 µg/mL | MIC [5]: 25 µg/mL (≈ 76.4 µM) | MIC [6]: 8 µg/mL (≈ 24.4 µM) | MIC [7]: 1.6 µg/mL (≈ 4.89 µM) | Selectivity index [8]: 2 | fold better activity than 3 throughout the panel ([10]; Gram-positive panel, compared to 3): ≤ 8 fold

CCCCCCC/C=C/C(=O)N1C(=O)/C(=C(/C)O)C(=O)C1Cc1ccc(O)cc1 (centres unmarked) [Compound 19, (Z)-1-((E)-dec-2-enoyl)-5-(4-hydroxybenzyl)-3-(1-hydroxyethylidene)pyrrolidine-2,4-dione]
MIC [1]: 50 µg/mL (≈ 125 µM) | MIC [2]: 50 µg/mL (≈ 125 µM) | MIC [3]: 25 µg/mL (≈ 62.6 µM) | MIC [4]: 200 µg/mL (≈ 501 µM) | MIC [5]: 50 µg/mL (≈ 125 µM) | MIC [6]: 32 µg/mL (≈ 80.1 µM) | MIC [7]: 25 µg/mL (≈ 62.6 µM) | Selectivity index [8]: 2 | Cytotox IC50 ([8]; Vero kidney cells, 72 h, 50% reduction of viability): 93.53 µg/mL

N#CC(C#N)=NNc1cccc(Cl)c1 [CCCP, carbonyl cyanide m-chlorophenyl hydrazone, reference compound]
dissipation of the membrane potential (S. aureus Newman): complete dissipation of the membrane potential

CCCCCCC/C=C/C(=O)N1C(=O)/C(=C(/C)O)C(=O)C1CO (centres unmarked) [Compound 15, (Z)-1-((E)-dec-2-enoyl)-3-(1-hydroxyethylidene)-5-(hydroxymethyl)pyrrolidine-2,4-dione]
MIC [1]: 100 µg/mL (≈ 309 µM) | MIC [2]: 50 µg/mL (≈ 155 µM) | MIC [3]: 100 µg/mL (≈ 309 µM) | MIC [4]: > 200 µg/mL | MIC [5]: 200 µg/mL (≈ 618 µM) | MIC [6]: 64 µg/mL (≈ 198 µM) | MIC [7]: > 200 µg/mL | Selectivity index [8]: 1

CCCCCCC/C=C/C(=O)N1C(=O)/C(=C(\O)c2ccc(OCOCCOC)cc2)C(=O)C1CC(C)C (centres unmarked) [Compound 11, (Z)-1-((E)-dec-2-enoyl)-3-(hydroxy(4-((2-methoxyethoxy)methoxy)phenyl)methylene)-5-isobutylpyrrolidine-2,4-dione]
MIC [1]: 0.78 µg/mL (≈ 1.51 µM) | MIC [2]: 25 µg/mL (≈ 48.5 µM) | MIC [3]: 12.5 µg/mL (≈ 24.2 µM) | MIC [4]: 0.2 µg/mL (≈ 0.388 µM) | MIC [5]: 1.56 µg/mL (≈ 3.03 µM) | MIC [6]: 0.25 µg/mL (≈ 0.485 µM) | MIC [7]: 0.2 µg/mL (≈ 0.388 µM) | Selectivity index [8]: 25

CCCCCCC/C=C/C(=O)N1CC(=O)/C(=C(\C)O)C1=O [Compound 14, (Z)-1-((E)-dec-2-enoyl)-3-(1-hydroxyethylidene)pyrrolidine-2,4-dione]
MIC [1]: 6.25 µg/mL (≈ 21.3 µM) | MIC [2]: 50 µg/mL (≈ 170 µM) | MIC [3]: 12.5 µg/mL (≈ 42.6 µM) | MIC [4]: 1.56 µg/mL (≈ 5.32 µM) | MIC [5]: 12.5 µg/mL (≈ 42.6 µM) | MIC [6]: 2 µg/mL (≈ 6.82 µM) | MIC [7]: 3.2 µg/mL (≈ 10.9 µM) | Selectivity index [8]: 3
